Measurements from ChEMBL document CHEMBL5316351, “Development of a Covalent Inhibitor of c-Jun N-Terminal Protein Kinase (JNK) 2/3 with Selectivity over JNK1” (J Med Chem, 2023).
One block for each molecule: values may come before it. Activity calls are given as the source filed them. The rule behind the calls is not given here.

Experiments:
[1] = biological target: T1, Mitogen-activated protein kinase 14 (Homo sapiens, UniProt Q16539); test: Inhibition of Nano-Luc fused p38alpha (unknown origin) expressed in HEK293T cells pretreated for 3 hrs followed by K5-tarcer addition and measured after 1 hr by NanoBRET assay; type: cell-based; conditions: time 4.0 hrs
T1 sequence (Q16539 whole entry, the tested form may be a part): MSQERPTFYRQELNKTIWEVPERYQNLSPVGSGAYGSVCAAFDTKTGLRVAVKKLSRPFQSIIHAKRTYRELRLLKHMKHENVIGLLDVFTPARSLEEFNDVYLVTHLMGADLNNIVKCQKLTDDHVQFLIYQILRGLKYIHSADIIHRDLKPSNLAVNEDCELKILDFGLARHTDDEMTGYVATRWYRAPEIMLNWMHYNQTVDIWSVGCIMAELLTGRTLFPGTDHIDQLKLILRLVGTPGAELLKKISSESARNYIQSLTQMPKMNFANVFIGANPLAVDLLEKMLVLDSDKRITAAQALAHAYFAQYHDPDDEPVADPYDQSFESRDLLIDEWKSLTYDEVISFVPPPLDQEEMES

[2] = biological target: T1, Mitogen-activated protein kinase 14; test: Inhibition of GST-tagged human recombinant p38alpha expressed in Escherichia coli by Z'-LYTE assay
[3] = biological target: T2, Mitogen-activated protein kinase 9 (Homo sapiens, UniProt P45984); test: Inhibition of Nano-Luc fused JNK2 (unknown origin) expressed in HEK293T cells pretreated for 3 hrs followed by K5-tarcer addition and measured after 1 hr by NanoBRET assay; type: cell-based
Target sequence in this assay (P45984 whole entry, the tested form may be a part): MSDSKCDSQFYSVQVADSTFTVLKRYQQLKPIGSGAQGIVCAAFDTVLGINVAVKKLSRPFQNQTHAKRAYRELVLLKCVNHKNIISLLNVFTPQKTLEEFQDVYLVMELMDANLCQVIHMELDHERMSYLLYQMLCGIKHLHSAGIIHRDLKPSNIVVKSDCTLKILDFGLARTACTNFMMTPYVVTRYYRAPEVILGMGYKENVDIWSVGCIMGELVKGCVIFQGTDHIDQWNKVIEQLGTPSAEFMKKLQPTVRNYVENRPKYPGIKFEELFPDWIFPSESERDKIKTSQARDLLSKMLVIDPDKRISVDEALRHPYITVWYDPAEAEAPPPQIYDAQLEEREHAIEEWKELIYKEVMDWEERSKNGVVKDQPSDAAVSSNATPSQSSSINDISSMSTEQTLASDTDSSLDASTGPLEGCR

MM1.S = test: Antiproliferative activity against human MM1.S cells assessed as inhibition of cell growth rate measured after 72 hrs by CellTiter-Glo luminescent assay; type: functional
[4] = biological target: T3, Mitogen-activated protein kinase 8 (Homo sapiens, UniProt P45983); test: Inhibition of wild type full length human JNK1 expressed in mammalian expression system at 1 uM by KinomeScan analysis
T3 sequence (P45983 whole entry): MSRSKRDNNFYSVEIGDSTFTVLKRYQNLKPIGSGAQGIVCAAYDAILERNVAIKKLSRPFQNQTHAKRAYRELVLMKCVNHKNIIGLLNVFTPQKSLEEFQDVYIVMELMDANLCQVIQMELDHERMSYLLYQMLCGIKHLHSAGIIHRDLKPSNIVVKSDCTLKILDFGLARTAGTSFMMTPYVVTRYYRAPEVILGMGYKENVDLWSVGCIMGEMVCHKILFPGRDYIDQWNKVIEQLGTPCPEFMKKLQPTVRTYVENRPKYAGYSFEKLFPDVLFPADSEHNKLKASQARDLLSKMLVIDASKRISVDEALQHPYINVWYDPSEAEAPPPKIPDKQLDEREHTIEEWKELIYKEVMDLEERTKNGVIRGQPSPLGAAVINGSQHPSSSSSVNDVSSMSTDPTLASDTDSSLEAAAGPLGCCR
Procedure, shortened: (§1)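 KINOMEscan (ScanMAX) binding panel of >400 kinases, compound tested at 1 μM; reported as percent inhibition/score.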

Homo sapiens [5] = organism: Homo sapiens; test: Inhibition of CK1gamma (unknown origin) at 1 uM by KinomeScan analysis
Procedure, shortened: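 KINOMEscan ScanMAX panel screened at 1 μM compound.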

[6] = biological target: Mitogen-activated protein kinase 10 (Homo sapiens) (UniProt P53779); test: Inhibition of human full length recombinant JNK3 at 1 uM by KinomeScan analysis; procedure, shortened: as §1
Mitogen-activated protein kinase 10 (Homo sapiens), sequence (P53779 whole entry): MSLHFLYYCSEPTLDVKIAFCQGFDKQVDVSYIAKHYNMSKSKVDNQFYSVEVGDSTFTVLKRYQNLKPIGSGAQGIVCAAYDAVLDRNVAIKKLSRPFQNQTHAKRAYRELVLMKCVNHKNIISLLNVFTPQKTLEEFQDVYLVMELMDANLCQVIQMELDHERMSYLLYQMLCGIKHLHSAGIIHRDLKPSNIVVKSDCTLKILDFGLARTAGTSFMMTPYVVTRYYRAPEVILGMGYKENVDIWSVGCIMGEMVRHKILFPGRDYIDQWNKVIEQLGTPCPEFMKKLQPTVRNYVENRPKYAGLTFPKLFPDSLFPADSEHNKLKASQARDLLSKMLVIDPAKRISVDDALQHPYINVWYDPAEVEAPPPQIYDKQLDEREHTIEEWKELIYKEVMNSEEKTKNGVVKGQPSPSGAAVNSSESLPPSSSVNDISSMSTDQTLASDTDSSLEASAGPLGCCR

[7] = biological target: T4, 1-phosphatidylinositol 3-phosphate 5-kinase (Homo sapiens, UniProt Q9Y2I7); test: Inhibition of PIKFYVE in human MDA-MB-231 cells assessed as vacuole formation at 1 uM measured after 3 days by bright field microscopy; type: cell-based; conditions: time 3.0 day
T4 sequence (Q9Y2I7 whole entry): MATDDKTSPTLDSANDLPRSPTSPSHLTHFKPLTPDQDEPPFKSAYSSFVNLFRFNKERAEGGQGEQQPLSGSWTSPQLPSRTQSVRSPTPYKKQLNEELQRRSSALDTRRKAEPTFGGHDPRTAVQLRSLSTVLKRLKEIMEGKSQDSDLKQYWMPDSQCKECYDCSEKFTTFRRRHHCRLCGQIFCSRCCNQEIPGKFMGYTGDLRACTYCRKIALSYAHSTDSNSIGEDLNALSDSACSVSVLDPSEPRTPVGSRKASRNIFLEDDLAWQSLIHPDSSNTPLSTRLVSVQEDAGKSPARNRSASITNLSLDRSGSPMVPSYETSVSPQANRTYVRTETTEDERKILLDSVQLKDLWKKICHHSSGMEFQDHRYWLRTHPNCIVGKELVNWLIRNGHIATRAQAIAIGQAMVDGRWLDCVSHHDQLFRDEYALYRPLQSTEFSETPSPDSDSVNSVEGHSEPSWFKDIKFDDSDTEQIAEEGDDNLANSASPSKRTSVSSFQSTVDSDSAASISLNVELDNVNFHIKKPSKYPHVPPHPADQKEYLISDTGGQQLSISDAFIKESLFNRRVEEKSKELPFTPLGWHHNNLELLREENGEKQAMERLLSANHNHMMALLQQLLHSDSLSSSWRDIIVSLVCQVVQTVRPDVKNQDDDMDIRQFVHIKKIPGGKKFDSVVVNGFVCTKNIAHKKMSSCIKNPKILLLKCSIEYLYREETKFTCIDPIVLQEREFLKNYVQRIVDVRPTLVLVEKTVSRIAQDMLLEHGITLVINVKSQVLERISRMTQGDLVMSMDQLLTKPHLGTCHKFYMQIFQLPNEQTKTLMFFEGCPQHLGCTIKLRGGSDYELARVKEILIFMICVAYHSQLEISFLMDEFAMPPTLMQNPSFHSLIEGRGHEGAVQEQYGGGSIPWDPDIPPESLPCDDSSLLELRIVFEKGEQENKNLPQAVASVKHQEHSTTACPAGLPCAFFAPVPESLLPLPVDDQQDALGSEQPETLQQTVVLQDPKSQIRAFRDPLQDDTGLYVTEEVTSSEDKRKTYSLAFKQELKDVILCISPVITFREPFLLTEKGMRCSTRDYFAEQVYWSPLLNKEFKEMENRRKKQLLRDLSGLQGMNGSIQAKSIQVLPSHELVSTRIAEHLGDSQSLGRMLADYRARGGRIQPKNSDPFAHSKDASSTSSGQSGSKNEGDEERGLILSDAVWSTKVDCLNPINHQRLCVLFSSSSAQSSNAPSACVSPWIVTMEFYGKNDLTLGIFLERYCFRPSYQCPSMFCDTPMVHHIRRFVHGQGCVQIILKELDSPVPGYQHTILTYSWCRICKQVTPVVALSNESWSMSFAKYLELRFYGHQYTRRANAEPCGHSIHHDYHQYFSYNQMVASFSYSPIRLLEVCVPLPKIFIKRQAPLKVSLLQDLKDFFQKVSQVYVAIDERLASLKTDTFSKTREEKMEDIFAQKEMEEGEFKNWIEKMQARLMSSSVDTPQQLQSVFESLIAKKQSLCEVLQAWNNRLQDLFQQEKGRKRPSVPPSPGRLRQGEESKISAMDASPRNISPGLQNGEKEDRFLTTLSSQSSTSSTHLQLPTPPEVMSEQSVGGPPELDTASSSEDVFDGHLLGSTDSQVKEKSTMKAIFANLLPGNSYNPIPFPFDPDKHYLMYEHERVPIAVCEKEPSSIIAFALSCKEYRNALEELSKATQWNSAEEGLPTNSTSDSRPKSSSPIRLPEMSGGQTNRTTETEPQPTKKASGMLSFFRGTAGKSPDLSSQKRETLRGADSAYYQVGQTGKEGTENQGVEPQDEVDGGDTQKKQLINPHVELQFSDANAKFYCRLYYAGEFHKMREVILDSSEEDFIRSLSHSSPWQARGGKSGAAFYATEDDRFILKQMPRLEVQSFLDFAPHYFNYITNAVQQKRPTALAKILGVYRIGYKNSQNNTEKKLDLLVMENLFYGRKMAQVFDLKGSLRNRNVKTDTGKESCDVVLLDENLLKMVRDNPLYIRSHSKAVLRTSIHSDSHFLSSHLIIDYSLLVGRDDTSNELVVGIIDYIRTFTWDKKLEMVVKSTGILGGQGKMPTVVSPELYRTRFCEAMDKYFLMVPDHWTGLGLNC
Procedure, shortened: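 MDA-MB-231 cells (DMEM, 10% FBS) seeded, next day treated with inhibitor or DMSO; after 3 days imaged by bright-field microscopy at 20× for vacuoles.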

[8] = biological target: T3, Mitogen-activated protein kinase 8; test: Inhibition of His-tagged human recombinant JNK1 expressed in insect cells incubated for 1 hr in presence of ATP by Z'-Lyte assay; set-up: species or system Insect cell
[9] = biological target: T2, Mitogen-activated protein kinase 9; test: Inhibition of His-tagged human recombinant JNK2 expressed in baculovirus expression system incubated for 1 hr in presence of ATP by Z'-Lyte assay
Target sequence in this assay (P45984 whole entry, the tested form may be a part): as the sequence (P45984 whole entry, the tested form may be a part) above

[10] = biological target: T1, Mitogen-activated protein kinase 14; test: Inhibition of p38alpha in human SUM159 cells at 1 uM by KiNativ Profiling analysis; type: cell-based; conditions: SUM159PT
Procedure, shortened: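 SUM159 cells treated with 1 μM compound, then washed with PBS and frozen. Lysates were chased with a nonspecific ATP or ADP-biotin probe that labels the conserved catalytic lysine.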

[11] = biological target: T4, 1-phosphatidylinositol 3-phosphate 5-kinase; test: Inhibition of PIKFYVE in human SUM159 cells at 1 uM by KiNativ Profiling analysis; type: cell-based; conditions: SUM159PT
Procedure, shortened: (§2)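 SUM159 cells treated with 1 μM compound, collected, PBS-washed and frozen; lysates probed with ATP/ADP-biotin acyl probe labelling catalytic lysine (KiNativ); protection from labelling measured.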

Homo sapiens [12] = organism: Homo sapiens; test: Selectivity ratio of IC50 for His-tagged human recombinant JNK1 expressed in insect cells to His-tagged human recombinant JNK2 expressed in baculovirus expression system
Procedure, shortened: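 Z′-Lyte kinase assays of JNK1 and JNK2 with 100 μM ATP and 1 h compound incubation. Fixed time point IC50 was determined in duplicate. The selectivity ratio is JNK1 IC50 over JNK2 IC50.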

SUM159PT = test: Inhibition of CK1gamma in human SUM159 cells at 1 uM by KiNativ Profiling analysis; type: cell-based; procedure, shortened: as §2
[13] = biological target: T2, Mitogen-activated protein kinase 9; test: Covalent binding affinity to JNK2 (unknown origin) assessed as Cys116 labelling at protein:compound concentration ratio of 1:5 incubated for 1 hr by capillary electrophoresis MS/MS analysis
Procedure, shortened: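 Purified JNK2 (5 μg) incubated 1 h at room temperature with 5-fold molar excess compound; intact mass by LC/MS, then trypsin digest and capillary electrophoresis-MS/MS database search for modified residue.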
Target sequence in this assay (P45984 whole entry, looked up, the tested form may be a part): as the sequence (P45984 whole entry, the tested form may be a part) above

[14] = biological target: T1, Mitogen-activated protein kinase 14; test: Inhibition of wild type full length human p38 alpha (M1 to S360 residues) expressed in bacterial expression system at 1 uM by KinomeScan analysis; procedure, shortened: as §1
[15] = biological target: T4, 1-phosphatidylinositol 3-phosphate 5-kinase; test: Inhibition of wild type partial length human PIKFYVE (F1512 to C2098 residues) expressed in mammalian expression system at 1 uM by KinomeScan analysis; procedure, shortened: as §1
[16] = biological target: T2, Mitogen-activated protein kinase 9; test: Inhibition of JNK2 in human SUM159 cells at 1 uM by KiNativ Profiling analysis; type: cell-based; conditions: SUM159PT; procedure, shortened: as §2
Target sequence in this assay (P45984 whole entry, looked up, the tested form may be a part): as the sequence (P45984 whole entry, the tested form may be a part) above

[17] = biological target: T4, 1-phosphatidylinositol 3-phosphate 5-kinase; test: Inhibition of Nano-Luc fused PIKFYVE (unknown origin) expressed in HEK293T cells pretreated for 3 hrs followed by K8-tarcer addition and measured after 1 hr by NanoBRET assay; type: cell-based
[18] = biological target: T2, Mitogen-activated protein kinase 9; test: Inhibition of wild type full length human JNK2 (M1 to Q382 residues) expressed in mammalian expression system at 1 uM by KinomeScan analysis; procedure, shortened: as §1
Target sequence in this assay (P45984 whole entry, looked up, the tested form may be a part): as the sequence (P45984 whole entry, the tested form may be a part) above

[19] = biological target: T4, 1-phosphatidylinositol 3-phosphate 5-kinase; test: Binding affinity to wild type partial length human PIKFYVE (F1512 to C2098 residues) expressed in mammalian expression system by KdELECT kinase assay

- inhibition [1]: Active
- IC50 [2]: 15 nM
- IC50 [3]: 1700 nM
SMILES: C[C@H]1CN(C(=O)c2ccc(NC(=O)CCCN(C)C)cc2)C[C@H]1Nc1nccc(-c2c(-c3ccccc3)nn3ccccc23)n1
- Activity (MM1.S): inactive

- inhibition [4]: Active
- inhibition (Homo sapiens [5]): Active
- inhibition [6]: Active
- inhibition [7]: Active
- IC50 [8]: 166 nM
- IC50 [9]: 5 nM
- inhibition [10]: Active
- inhibition [11]: Active
- Activity [13]: 100%
- inhibition [14]: Active
- inhibition [15]: Active
- inhibition [16]: Active
- IC50 [17]: 292 nM
- inhibition [18]: Active
- Kd [19]: 270 nM
SMILES: CN(C)C/C=C/C(=O)Nc1ccc(C(=O)N2CC[C@H](Nc3nccc(-c4c(-c5ccccc5)nn5ccccc45)n3)C2)cc1
- Ratio IC50 (Homo sapiens [12]): 33
- inhibition (SUM159PT): Active
